The term GI50 denotes the concentration at which growth is held to half of that of the control. The low end stands for greater sensitivity of the cells, the high end for lower sensitivity of the cells.

Holding throughout (format): functional
The subject of one experiment is NCI-H23. Nature of the experiment: Cytotoxicity against human NCI-H23 cells after 48 hrs by sulforhodamine B assay. The note with it: NCI-H23, 48 h. The procedure, abridged:
(§1)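 Cells seeded in 96-well plates with test compounds or doxorubicin control and incubated 48 h. Fixed with 50% trichloroacetic acid, stained with 0.4% sulforhodamine B in 1% acetic acid, and washed with 1% acetic acid. Bound dye was extracted with 10 mM Tris base (pH 10.5) and absorbance read at 540 nm for growth inhibition.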
In general terms: The SRB assay estimates cell density from bound dye.

A further experiment relates to NUGC-3. The experiment can be described thus: Cytotoxicity against human NUGC3 cells after 48 hrs by sulforhodamine B assay. The note with it: NUGC-3, 48 h. The procedure, abridged:
as §1

A further experiment has as its system MDA-MB-231. The experiment can be described thus: Cytotoxicity against human MDA-MB-231 cells after 48 hrs by sulforhodamine B assay. Particulars: MDA-MB-231, 48 h. Put shortly:
as §1

The test system of the next experiment is ACHN. The experiment can be described thus: Cytotoxicity against human ACHN cells after 48 hrs by sulforhodamine B assay. The procedure, abridged:
as §1

The subject of the next experiment is PC-3. Nature of the experiment: Cytotoxicity against human PC3 cells after 48 hrs by sulforhodamine B assay. Particulars: PC-3, 48 h. The procedure, abridged:
as §1

For the next experiment, the system named is HCT-15. The experiment can be described thus: Cytotoxicity against human HCT15 cells after 48 hrs by sulforhodamine B assay. The note with it: HCT-15, 48 h. The procedure, abridged:
as §1

Where only a bound is given, the exact number is not on record here.

Turning to `N#CC(=O)NCCCOc1c(Br)cc(C(O)CN)cc1Br` (configuration not stated), the GI50 in the experiment on NCI-H23, in the experiment on NUGC-3, in the experiment with MDA-MB-231, in the experiment with ACHN, in the experiment with PC-3 and in the experiment on HCT-15 was greater than 70 µM in each case.
For the molecule `COC1=C(Br)C[C@@]2(OC=C1Br)ON=C(C(=O)NCCCOc1c(Br)cc(CCNC=C3C(=O)C=CC3=O)cc1Br)[C@H]2O`, the GI50 in the experiment on NCI-H23 amounted to 7 µM; in the experiment on NUGC-3 it was 4 µM; in the experiment with MDA-MB-231 it was 3.9 µM; in the experiment with ACHN it was 10.3 µM; with PC-3, 3.7 µM; with HCT-15 it was 7.4 µM.
For `COC1=C(Br)C[C@@]2(OC=C1Br)ON=C(C(=O)NCCCOc1c(Br)cc(C(O)CNC(=O)CCCCCCCCCCCC(C)C)cc1Br)[C@H]2O` (some centres not stated), the GI50 in the experiment with NCI-H23 was 27 µM; in the experiment with NUGC-3 it was 26 µM; with MDA-MB-231, 21 µM; in the experiment on ACHN it was 27 µM; in the experiment with PC-3, 25 µM; in the experiment on HCT-15, 24 µM.
Consider `COC1=C(Br)C[C@]2(OC=C1Br)ON=C(C(=O)NCCCOc1c(Br)cc(CCN/C=C3/C(=O)CC(Cl)C3=O)cc1Br)[C@@H]2O` (mixture of isomers), for which the GI50 in the experiment with NCI-H23 stood at 6.4 µM; with NUGC-3, 3.5 µM; in the experiment on MDA-MB-231, 1.2 µM; in the experiment with ACHN, 3.3 µM; in the experiment with PC-3 it was 2.3 µM; in the experiment on HCT-15, 3.3 µM.
`COC1=C(Br)C[C@]2(OC=C1Br)ON=C(C(=O)NCCCOc1c(Br)cc(C(O)CN/C=C3/C(=O)CC(Cl)C3=O)cc1Br)[C@@H]2O` (mixture of isomers) [19-HYDROXYPSAMMAPLYSINE X]: the GI50 amounted to 3.5 µM with NCI-H23; 4 µM with NUGC-3; 0.8 µM in the experiment on MDA-MB-231; 2.5 µM with ACHN; 2.1 µM with PC-3; 3.5 µM in the experiment with HCT-15.
On to `COC1=C(Br)C[C@@]2(OC=C1Br)ON=C(C(=O)NCCCOc1c(Br)cc(C(O)CN)cc1Br)[C@H]2O` (relative stereo), for which the GI50 in the experiment on NCI-H23 was 3.7 µM; in the experiment on NUGC-3, 2.5 µM; in the experiment on MDA-MB-231, 0.53 µM; in the experiment with ACHN, 1.6 µM; in the experiment on PC-3, 2.7 µM; in the experiment with HCT-15, 4 µM.
On to `COC1=C(Br)C[C@@]2(OC=C1Br)ON=C(C(=O)NCCCOc1c(Br)cc(CCN)cc1Br)[C@H]2O` (relative stereo), for which the GI50 turned out to be 12.4 µM with NCI-H23; 3.8 µM with NUGC-3; 4.3 µM in the experiment on MDA-MB-231; 5.1 µM in the experiment with ACHN; 6.9 µM with PC-3; 3.9 µM with HCT-15.
Consider `COC1=C(Br)C[C@@]2(OC=C1Br)ON=C(C(=O)NCCCOc1c(Br)cc(C(O)CNC=C3C(=O)C=CC3=O)cc1Br)[C@H]2O` (some centres not stated) [19-HYDROXYPSAMMAPLYSINE E], for which the GI50 in the experiment on NCI-H23 came to 3.6 µM; with NUGC-3, 2.3 µM; with MDA-MB-231, 0.51 µM; with ACHN, 2.3 µM; in the experiment on PC-3, 1.4 µM; with HCT-15, 3.8 µM.
With `N#CC(=O)NCCCOc1c(Br)cc(CCN)cc1Br` [CERATINAMINE], the GI50 with NCI-H23, in the experiment with NUGC-3, in the experiment with MDA-MB-231, with ACHN, in the experiment with PC-3 and in the experiment with HCT-15 was greater than 70 µM in each case.
As for `COc1cccc2c1C(=O)c1c(O)c3c(c(O)c1C2=O)C[C@@](O)(C(=O)CO)C[C@@H]3O[C@H]1C[C@H](N)[C@H](O)[C@H](C)O1` [DOXORUBICIN], the GI50 stood at 1.9 µM in the experiment on NCI-H23; 0.51 µM in the experiment on NUGC-3; 1.8 µM in the experiment with MDA-MB-231; 2 µM in the experiment with ACHN; 0.52 µM in the experiment with PC-3; 1.4 µM in the experiment with HCT-15.
Consider `NCCCOc1c(Br)cc(C(O)CN)cc1Br` (configuration not stated) [HYDROXYMOLOKA'IAMINE], for which the GI50 with NCI-H23, in the experiment on NUGC-3, in the experiment with MDA-MB-231, with ACHN, in the experiment on PC-3 and in the experiment on HCT-15 was greater than 70 µM each time.
For the molecule `NCCCOc1c(Br)cc(CCN)cc1Br` [MOLOKA'IAMINE], the GI50 in the experiment on NCI-H23, with NUGC-3, with MDA-MB-231, with ACHN, in the experiment with PC-3 and with HCT-15 was greater than 70 µM throughout.
